# Molecular target: T1, OR5M3 (Homo sapiens) (UniProt Q8NGP4)
# T1 sequence (whole entry): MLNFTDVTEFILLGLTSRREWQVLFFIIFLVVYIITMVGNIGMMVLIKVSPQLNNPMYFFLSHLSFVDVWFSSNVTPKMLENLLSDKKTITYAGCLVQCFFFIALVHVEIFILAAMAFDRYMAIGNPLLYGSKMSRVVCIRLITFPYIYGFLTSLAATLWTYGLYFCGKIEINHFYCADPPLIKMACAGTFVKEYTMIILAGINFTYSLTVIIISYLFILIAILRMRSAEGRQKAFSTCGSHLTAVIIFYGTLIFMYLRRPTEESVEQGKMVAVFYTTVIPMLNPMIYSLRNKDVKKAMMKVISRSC
# Details: stereoisomer not certain
# Summary of the method: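 Whether a receptor–molecule pair is responsive (active) rests on the original authors' judgment that its measured signal was statistically different from baseline. Pairs without that judgment are non-responsive (inactive). Sources used varied assay methods, commonly transient luciferase assays in mammalian cell lines.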
# 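Also: active if original authors judged signal statistically different from baseline.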
row,Compound,odorant receptor agonist call
1,CCC(C)C=O (stereo not drawn),inactive
2,CCCC(=O)OCC,inactive
3,CC1=CCOC1=O,inactive
4,CCOC(=O)C=Cc1ccccc1,inactive
5,COc1cccc(OC)c1O,inactive
6,CC1=CCC(C(C)C)C=C1 (stereo not drawn),inactive
7,C=CC(=O)CC=CCC,inactive
8,CCCCCc1ccccn1,inactive
9,CC(C)(S)CCOC=O,inactive
10,CCC=CCCC=O,inactive
11,CCCCC(CC)CCC(=O)O (stereo not drawn),inactive
12,CCCCCC1CCC(=O)O1 (stereo not drawn),inactive
13,CCCSSCCC,inactive
14,CCOC(=O)C(C)CC (stereo not drawn),inactive
15,CCOC(=O)CC(C)C,inactive
16,CCC(S)C(C)=O (stereo not drawn),inactive
17,CCCCCCCC1CCC(=O)O1 (stereo not drawn),inactive
18,CCC(=O)C(C)=O,inactive
19,C=CC(O)CCCCC (stereo not drawn),inactive

row,Compound,odorant receptor agonist call
1,SCCc1ccccc1,inactive
2,CCCC(=O)OC,inactive
3,CSCSC,inactive
4,C=CCSC,inactive
5,CCc1ccc(O)cc1,inactive
6,CC1(C)OC=CC1=O,inactive
7,CC1=CC(=O)C(C)O1 (stereo not drawn),inactive
8,Cc1c[nH]c2ccccc12,inactive
9,CCOC(C)OCC,inactive
10,CCCC(=O)C(C)CC (stereo not drawn),inactive
11,CCOC(=O)CCSC,inactive
12,CCCSSSCCC,inactive
13,CCCCC(=O)OCC,inactive
14,CC(=O)OCCC(C)C,inactive
15,CC(=O)OCCc1ccccc1,inactive
16,CC(C)CCCCCCCCCCC=O,inactive
17,CC(=O)C1=NCCS1,inactive
18,CCCCC=CC=O,inactive
19,CCCCCCC1CCC(=O)O1 (stereo not drawn),inactive

# Reference: the M2OR odorant receptor database
